# The list is not random: actives were taken first. Their share in the collection is about 3.3%.
# STAT3 act: STAT3 signaling activation | U3A cells, IL-6 STAT3-luciferase reporter, luminescence; 100% = signal with IL-6 EC80 alone | activation (% of control), % at 5.6 µM | 190,000 tested, 0.91% active | AID 871;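 active = activation above the screen-wide mean of compound activation plus 3 SD, cut at about 130% in these data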
#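 Material: human U3A cells carrying STAT3-luciferase construct. Measured by: reporter luminescence signal. Timing: compound 1 h, then IL-6 6 h at 37 °C.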
# GAA850 FXN act: activators of GAA850 frataxin (FXN) promoter | HEK293 lucGAA850 FXN promoter luciferase reporter, 24 h; percent of 10 µM SAHA response | activation, % at 6 µM | 360,000 tested, 0.56% active | AID 540364;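 active = activation above the average of all compounds screened plus 3 SD, cutoff fixed separately per campaign, cut at about 7.5% in these data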
# ABCB6 inh MLPCN: blocks the human ABCB6 transporter. Q9NP58. 360,000 tested, 0.19% active. K562-ABCB6 porphyrin accumulation, flow cytometry, 1 h; active compounds read low. fluorescence ratio to DMSO, % at 10 µM;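 active = fluorescence ratio to DMSO below 75%, the collection mean minus 3 SD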;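 also: signal is porphyrin accumulated inside mitochondria; lower ratio means ABCB6 inhibition with less porphyrin fluorescence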
# Target sequence (Q9NP58 whole entry, looked up): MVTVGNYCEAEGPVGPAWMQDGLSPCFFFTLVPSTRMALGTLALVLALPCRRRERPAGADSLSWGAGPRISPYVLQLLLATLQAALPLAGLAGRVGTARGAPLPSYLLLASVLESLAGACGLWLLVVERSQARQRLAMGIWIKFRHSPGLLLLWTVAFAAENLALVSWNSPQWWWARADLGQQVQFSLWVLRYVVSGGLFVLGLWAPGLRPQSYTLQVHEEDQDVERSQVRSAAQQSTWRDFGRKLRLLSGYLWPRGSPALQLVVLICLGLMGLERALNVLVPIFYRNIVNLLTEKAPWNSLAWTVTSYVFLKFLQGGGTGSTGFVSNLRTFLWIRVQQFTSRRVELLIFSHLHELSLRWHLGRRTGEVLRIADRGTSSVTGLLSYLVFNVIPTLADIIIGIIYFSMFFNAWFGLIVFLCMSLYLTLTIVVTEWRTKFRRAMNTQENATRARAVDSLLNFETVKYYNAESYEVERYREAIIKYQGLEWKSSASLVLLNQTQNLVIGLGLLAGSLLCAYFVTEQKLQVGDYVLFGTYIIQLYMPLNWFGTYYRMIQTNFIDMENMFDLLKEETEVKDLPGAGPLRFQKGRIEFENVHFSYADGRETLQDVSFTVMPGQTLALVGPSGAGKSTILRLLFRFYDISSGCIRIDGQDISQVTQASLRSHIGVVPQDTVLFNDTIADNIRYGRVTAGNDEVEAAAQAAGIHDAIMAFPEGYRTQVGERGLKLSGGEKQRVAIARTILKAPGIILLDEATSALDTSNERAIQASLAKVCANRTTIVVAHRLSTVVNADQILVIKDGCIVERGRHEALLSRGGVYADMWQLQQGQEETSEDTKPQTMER
# AHR activator: activators of human aryl hydrocarbon receptor; P35869; AHR-responsive luciferase reporter cells, luminescence; AID 2796; 320,000 tested, 2.5% active; activation, % at 5 µM; in the data active = activation above about 47%
# GAA30 FXN cntr: counter-screen for GAA850 frataxin promoter activators: GAA30 promoter activation; AID 588350; shares compounds with GAA850 FXN act; 1,900 tested, 66% active; HEK293 lucGAA30 FXN promoter luciferase, 24 h; DMSO = 0%, 5 µM ipriflavone = 100%; activation, % at 6 µM;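 active = mean activation above the mean of solvent-only control wells plus 3 SD, cut at about 22% in these data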;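 also: counterscreen of GAA850 promoter hits where activity marks nonselective or luminescence artifacts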
# GAA850 confirm: confirmation of GAA850 frataxin (FXN) promoter activators. HEK293 lucGAA850 FXN promoter luciferase reporter, 24 h; 100% = activation by SAHA. activation, % at 6 µM. 1,900 tested, 86% active. shares compounds with GAA850 FXN act;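 active = mean activation above a set limit taken from the primary screen, cut at about 8% in these data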
# A number is an active result; - = inactive; . = not tested or not shown.
SMILES,STAT3 act,GAA850 FXN act,ABCB6 inh MLPCN,AHR activator,GAA30 FXN cntr,GAA850 confirm
Cn1c(NCc2cccnc2)nc2cc(-c3ccc(C(=O)N4CCOCC4)cc3)sc2c1=O,.,-,-,.,.,.
C[C@@H]1CN([C@H](C)CO)C(=O)CCCn2nncc2CO[C@@H]1CN(C)S(=O)(=O)c1ccccc1F,.,-,-,.,.,.
CCOc1ccc(Nc2ncnc3c2cnn3-c2ccccc2)cc1,-,12.8,-,-,67.3,21.5
OCCN1CCN(c2ncnc3c2ncn3[C@H]2CN(Cc3cccnc3)C[C@@H](CO)O2)CC1,.,-,-,.,.,.
CCN1C(=O)[C@H]2[C@@H](c3ccc(C)cc3)N3C(=O)N(c4cccc(F)c4)C(=O)[C@@]3(Cc3ccc(Cl)cc3)[C@H]2C1=O,.,-,-,-,.,.
COc1ccc(OC)c(-c2cc(C(=O)Nc3c(C)nn(Cc4ccccc4)c3C)no2)c1,-,7.8,-,-,-,12.5
COc1ccccc1N1CCCSC1=Nc1ccccc1,.,-,-,.,.,.
NC(=O)CSc1nc2ccccc2c(=O)n1Cc1ccco1,-,-,-,-,.,.
Cc1ccc(-c2nn(C(C)(C)C)c3ncnc(NS(=O)(=O)c4ccc([N+](=O)[O-])cc4)c23)cc1,-,-,-,-,.,.
CN(C)c1ccc(O)c2c1CC1CC3[C@@H](N(C)C)C(=O)C(C(N)=O)C(=O)[C@]3(O)C(=O)C1C2=O (stereo partly drawn),.,11,-,-,35,11
C=CCn1c(SCC(=C)C)nc2c1c(=O)[nH]c(=O)n2C,.,-,-,-,.,.
CCOc1ccc(NC(=S)N(CCc2c(C)[nH]c3ccc(C)cc23)Cc2cccnc2)cc1,-,-,-,-,.,.
O=C(CCCc1nc(-c2ccc(Cl)cc2)no1)NC1CCCCC1,.,-,-,-,.,.
Cc1ccc(/C=C/C(=O)N2CCc3ccccc32)o1,-,10.6,-,-,115.8,37.4
COc1cc2c(cc1OC)-c1cc(N3CCc4ccccc43)nc(=O)n1CC2,.,-,-,-,.,.
COC(=O)C1=C(C)N=C2SCCC(=O)N2C1/C=C/c1ccccc1 (stereo not drawn),-,8.0,-,-,-,-
CC(=O)N1N=C(c2cccc(Br)c2)OC12CCCC2,-,-,-,-,.,.
CCN1CCN(P2(=O)C=C(c3ccccc3)OC(c3ccccc3)=C2)CC1,-,-,-,-,.,.
CC(=O)c1sc(Nc2ccccc2)nc1C,.,.,-,.,.,.
COc1ccccc1N1CCN(c2cc(=O)n(-c3ccc(Br)cc3)c(=O)[nH]2)CC1,-,11.3,-,-,-,12.0
O=C(N/N=C/c1ccccn1)c1ccc(Cl)cc1,.,11.8,-,-,-,-
Cc1cccc(Nc2n[nH]c(=S)s2)c1C,-,-,-,-,.,.
CCOC(=O)c1cn(Cc2ccccc2)nc1-c1ccccc1,.,-,-,-,.,.
CCN(CC)CCn1c2ccccc2c2nc3ccc([N+](=O)[O-])cc3cc21,.,11,-,-,24,28
Cc1cccc(CN2CCSc3sccc3C2=O)c1,-,-,-,-,.,.
SMILES,STAT3 act,GAA850 FXN act,ABCB6 inh MLPCN,AHR activator,GAA30 FXN cntr,GAA850 confirm
O=C(COC(=O)CNC(=O)c1ccccc1)Nc1nnc(-c2ccccc2)o1,.,-,-,-,.,.
CCOC(=O)NC(=O)/C(C#N)=C\Nc1ccc(Cl)cc1Cl,-,8.3,-,-,-,-
C=C1c2cccc(O)c2C(O)=C2C(=O)[C@]3(O)C(O)=C(C(N)=O)C(=O)[C@@H](N(C)C)[C@@H]3[C@@H](O)[C@H]12,.,17,-,-,28,9.6
c1ccc(-c2csc(-c3cccnc3)n2)cc1,-,-,-,-,.,.
Cc1cccc(CSc2cccc3cccnc23)c1,-,24.6,-,-,-,-
Cc1ccc2nc(-c3ccc(NC(=O)COC(=O)c4cncc(Br)c4)cc3)sc2c1,-,8.4,-,.,107,29
O=C(CN1CCC(NC(=O)Cc2ccccc2)CC1)Nc1ccccc1Br,-,-,-,-,.,.
CC(C)Oc1ccc(C(=O)Nc2cccc3cccnc23)cc1,-,-,-,-,.,.
O=C(NCc1ccc(Cl)cc1)C1CCN(C(=O)c2ccc(Cl)cc2)CC1,.,-,-,.,.,.
COc1ccc(/C=N\NC(=O)c2ccc(-c3ccccc3)cc2)c(OC)c1OC,.,-,-,.,.,.
Cc1nn(-c2ccccc2)c2sc(C(=O)O)cc12,-,-,-,-,.,.
CCOc1cccc(Nc2cc3n(c(=O)n2)CCc2cc(OC)c(OC)cc2-3)c1,-,9.6,-,-,-,12
Cc1c(-c2nc(N)nc(Nc3ccc(F)cc3)n2)oc2ccccc12,-,9.8,-,-,89.4,37.7
CN(c1ccccc1)c1nc2ccsc2c(=O)s1,-,7.7,-,-,93.8,35.7
O=c1[nH]cc(S(=O)(=O)N2CCN(c3ccc(F)cc3)CC2)c(=O)[nH]1,.,-,-,.,.,.
Cc1ccc(N2C(=O)C(O)(C(F)(F)F)C3=C2CC(C)(C)CC3=O)cc1C (stereo not drawn),-,-,-,-,.,.
O=C1c2ccccc2C(=O)N1CCCc1c[nH]c2ccccc12,-,-,-,-,.,.
O=C(NCc1ccco1)c1ccc(Cn2c(=O)c3ccccc3n(Cc3cccc(Cl)c3)c2=O)cc1,-,10.7,-,-,-,-
O=C(c1ccc(Cl)c(S(=O)(=O)N2CCOCC2)c1)N(Cc1ccco1)Cc1cccs1,.,-,-,.,.,.
C(=N\Nc1nc2ccccc2[nH]1)/c1c[nH]c2ccccc12,-,9.8,-,107.8,128.8,43.5
Nc1nc(Nc2ccccc2)nc(N2CCCC2)c1[N+](=O)[O-],.,11.2,-,-,74.9,38.8
CN=c1scc(-c2ccco2)n1/N=C/c1ccc(O)c(O)c1,-,16,-,.,44,23
CN(c1ccc(C(=O)NCCSC(C)(C)C)cc1)S(C)(=O)=O,-,8.1,-,-,104.0,30.2
Cn1c(=O)c2c(ncn2CC(=O)OCc2ccccc2)n(C)c1=O,-,-,-,-,.,.
Cc1ccccc1Nc1nc(N)nc(-c2oc3ccccc3c2C)n1,.,8.6,-,-,100.9,51.6
COc1nc(N(C#N)CC(N)=O)nc(N2CCCC2)n1,-,11.9,-,-,-,18.0

# Bioassay records: PubChem, several laboratories
